Source: article PMC3090679 (Biochemistry, 2011)
Positions count from the first letter of the chain named. Entries after “also recorded” stand apart in the source; their conditions may differ. Like-named read-outs stand apart in the source and are kept apart here.

Tests used:
RGS7 = target: T1, RGS7 (Homo sapiens, UniProt P49802); experiment: FCPIA, RGS7/Gαo binding
T1 sequence (P49802 333-448 limits assumed): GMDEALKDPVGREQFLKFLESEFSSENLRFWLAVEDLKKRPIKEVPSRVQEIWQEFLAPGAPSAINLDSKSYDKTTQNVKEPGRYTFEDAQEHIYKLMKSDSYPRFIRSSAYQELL
Procedure, shortened: (§1)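 Constructs were RGS19 ΔC11 as an MBP/10×His fusion and the RGS7 homology domain as a GST fusion. Each was chemically biotinylated, immobilised on avidin microspheres and pretreated with test compound or vehicle for 15 min at room temperature. Beads were then mixed with AlexaFluor-532-Gαo plus GDP/AlF and binding was read by flow cytometry. IC50 is the mean±SEM of at least three independent experiments.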

[1] = target: T2, RGS4-stimulated GTP hydrolysis by Gαo (Homo sapiens, UniProt P49798); experiment: Single turnover GTPase assay, RGS4 GAP activity; format: biochemical
T2 sequence (P49798 52-205 limits assumed): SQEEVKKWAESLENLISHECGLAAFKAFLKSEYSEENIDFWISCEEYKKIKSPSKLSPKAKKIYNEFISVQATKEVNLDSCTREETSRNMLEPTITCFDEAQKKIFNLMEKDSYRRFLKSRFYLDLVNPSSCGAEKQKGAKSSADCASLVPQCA
Procedure, shortened: (§2)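 Single-turnover measurement of Gαo GTP hydrolysis, with or without RGS4 or RGS8, in the presence of test compound, following a previously published method. The RGS8 homology domain was an N-terminal 6×His construct from pQE-80 carrying native Cys107 and Cys160. All proteins were purified to >90% homogeneity, and Gαo activity was confirmed by [35S]GTPγS binding. Output is the GTP hydrolysis rate constant k (sec−1).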

RGS8cys− (C160S/C107S) = target: T3, RGS8cys− (C160S/C107S) (Homo sapiens, UniProt P57771, C142S/C89S); experiment: FCPIA, RGS8cys−/Gαo binding
T3 sequence (P57771 56-171 C89S/C142S): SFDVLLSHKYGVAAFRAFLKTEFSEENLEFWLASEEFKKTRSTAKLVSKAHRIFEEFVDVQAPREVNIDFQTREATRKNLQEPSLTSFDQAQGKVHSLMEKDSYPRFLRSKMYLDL
Procedure, shortened: (§3)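 RGS8 homology domain (N-terminal 6×His, pQE-80) with Cys→Ser site-directed mutations was chemically biotinylated on amines and loaded on avidin microspheres. Beads were treated with test compound or vehicle for 15 min at room temperature, then mixed with AlexaFluor-532-labelled Gαo plus GDP and aluminium fluoride. Binding was read by Luminex flow cytometry. Values are mean±SEM of three independent experiments.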

RGS4 wild Type = target: T4, RGS4 wild Type (Homo sapiens, UniProt P49798); experiment: FCPIA, RGS4/Gαo binding
T4 sequence (P49798 52-205 limits assumed): T2 sequence (P49798 52-205 limits assumed)

RGS19 = target: T5, RGS19 (Homo sapiens, UniProt P49795); experiment: FCPIA, RGS19/Gαo binding
T5 sequence (P49795 1-206 limits assumed): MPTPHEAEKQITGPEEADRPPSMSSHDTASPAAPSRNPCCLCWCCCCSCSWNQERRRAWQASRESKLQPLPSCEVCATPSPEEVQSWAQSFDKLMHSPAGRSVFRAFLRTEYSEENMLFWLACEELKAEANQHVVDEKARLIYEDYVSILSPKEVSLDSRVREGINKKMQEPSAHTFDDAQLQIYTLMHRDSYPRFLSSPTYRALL
Procedure, shortened: as §1

RGS8 [2] = target: T6, RGS8 (Homo sapiens, UniProt P57771); experiment: FCPIA, RGS8/Gαo binding
T6 sequence (P57771 56-171 limits assumed): T3 sequence (P57771 56-171 C89S/C142S) with S34C, S87C

Gαo [3] = target: T7, Gαo (Homo sapiens, UniProt P09471); experiment: Single turnover GTPase assay, intrinsic Gαo rate; format: biochemical; conditions: 100 μM
Procedure, shortened: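 N-terminally 6×His-tagged Gαo was purified to >90% homogeneity. Single-turnover hydrolysis of isotopically diluted γ[32P]GTP was measured. Results are expressed as the rate constant k (sec−1) of GTP hydrolysis.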

160C RGS8 (C107S) = target: T8, 160C RGS8 (C107S) (Homo sapiens, UniProt P57771, C89S); experiment: FCPIA, 160C RGS8/Gαo binding
T8 sequence (P57771 56-171 C89S): T3 sequence (P57771 56-171 C89S/C142S) with S87C
Procedure, shortened: as §3

WT RGS8 [4] = target: T9, WT RGS8 (Homo sapiens, UniProt P57771); experiment: Gel filtration then FCPIA competition, WT RGS8; format: binding
T9 sequence (P57771 56-171 limits assumed): T3 sequence (P57771 56-171 C89S/C142S) with S34C, S87C

WT RGS8 [5] = target: T9, WT RGS8; experiment: ESI-LC/MS protein adduct analysis, WT RGS8; conditions: WT RGS8 2 μM
[6] = target: T10, RGS8-stimulated GTP hydrolysis by Gαo (Homo sapiens, UniProt P57771); experiment: Single turnover GTPase assay, RGS8 GAP activity; format: biochemical
T10 sequence (P57771 56-171 limits assumed): T3 sequence (P57771 56-171 C89S/C142S) with S34C, S87C
Procedure, shortened: as §2

Gαo [7] = target: T7, Gαo; experiment: ThermoFluor thermal stability, Gαo; format: binding
RGS8Cys− = target: T11, RGS8Cys− (Homo sapiens, UniProt P57771, C142S/C89S); experiment: ESI-LC/MS protein adduct analysis, RGS8Cys−; conditions: RGS8Cys− mutant
T11 sequence (P57771 74-189 isoform P57771-2 C107S/C160S): T3 sequence (P57771 56-171 C89S/C142S)

107C RGS8 = target: T12, 107C RGS8 (Homo sapiens, UniProt P57771, C142S); experiment: Gel filtration then FCPIA competition, 107C RGS8; format: binding; conditions: 107C RGS8 after gel filtration
T12 sequence (P57771 74-189 isoform P57771-2 C160S): T3 sequence (P57771 56-171 C89S/C142S) with S34C

RGS8 [8] = target: T6, RGS8; experiment: ThermoFluor thermal stability, RGS8; format: binding
160C RGS8 = target: T13, 160C RGS8 (Homo sapiens, UniProt P57771, C89S); experiment: Gel filtration after compound treatment, 160C RGS8
T13 sequence (P57771 56-171 C89S): T3 sequence (P57771 56-171 C89S/C142S) with S87C

107C RGS8 (C160S) = target: T14, 107C RGS8 (C160S) (Homo sapiens, UniProt P57771, C142S); experiment: FCPIA, 107C RGS8/Gαo binding
T14 sequence (P57771 74-189 isoform P57771-2 C160S): T3 sequence (P57771 56-171 C89S/C142S) with S34C
Procedure, shortened: as §3

RGS16 = target: T15, RGS16 (Homo sapiens, UniProt O15492); experiment: FCPIA, RGS16/Gαo binding
T15 sequence (O15492 1-202): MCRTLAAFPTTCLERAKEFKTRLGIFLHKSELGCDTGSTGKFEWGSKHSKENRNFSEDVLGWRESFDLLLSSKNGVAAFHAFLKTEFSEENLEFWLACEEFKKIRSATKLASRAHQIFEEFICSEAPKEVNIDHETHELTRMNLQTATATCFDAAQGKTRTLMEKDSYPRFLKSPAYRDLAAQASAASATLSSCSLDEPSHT

RGS4 = target: T16, RGS4 (Homo sapiens, UniProt P49798); experiment: ThermoFluor thermal stability, RGS4; format: binding
T16 sequence (P49798 52-205 limits assumed): T2 sequence (P49798 52-205 limits assumed)

papain = target: T17, papain (Carica papaya, UniProt P00784); experiment: Papain activity assay; format: biochemical
T17 sequence (P00784 134-345): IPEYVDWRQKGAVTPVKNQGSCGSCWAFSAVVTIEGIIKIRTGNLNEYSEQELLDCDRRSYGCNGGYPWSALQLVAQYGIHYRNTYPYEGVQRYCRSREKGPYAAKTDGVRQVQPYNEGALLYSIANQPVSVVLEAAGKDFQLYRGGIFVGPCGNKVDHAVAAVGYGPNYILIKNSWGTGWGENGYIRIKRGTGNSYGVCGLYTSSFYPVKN
Procedure, shortened: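 FITC-casein was added to 250 nM final. Fluorescence (ex 485/em 520 nm) was read at intervals in the dark, and concentration dependence was taken at 5 min. Values are mean±SEM of three independent experiments.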

[9] = test system: Gαo-dependent membrane translocation of GFP-RGS4 in HEK293T cells; experiment: RGS4 membrane translocation in living cells; format: cell-based, human; conditions: 100 μM
Gαo [10] = target: Gαo (UniProt P59215); experiment: flow cytometry protein interaction assay
[11] = read-out: irreversible inhibition of Gα binding after extensive washing
[12] = read-out: total amount of inhibition (without a wash step)
[13] = 100 μM, FITC-casein proteolysis
[14] = concentration dependence or concentration not stated

T7 sequence (P09471 whole entry): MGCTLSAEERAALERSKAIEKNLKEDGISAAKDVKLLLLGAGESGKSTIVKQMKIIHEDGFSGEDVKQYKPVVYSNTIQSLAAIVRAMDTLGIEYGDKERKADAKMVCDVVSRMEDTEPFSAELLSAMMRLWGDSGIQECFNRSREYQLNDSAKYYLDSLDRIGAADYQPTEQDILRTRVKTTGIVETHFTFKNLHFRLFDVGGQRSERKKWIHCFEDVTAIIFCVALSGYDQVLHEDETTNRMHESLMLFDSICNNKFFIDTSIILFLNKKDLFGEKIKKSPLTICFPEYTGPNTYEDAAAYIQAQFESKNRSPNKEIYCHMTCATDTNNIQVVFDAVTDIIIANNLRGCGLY
Chain of Gαo (UniProt P59215) (P59215 whole entry): as the sequence (P09471 whole entry) above, with I93V, A104S, T292P, P294S, A306T counted along it

## Cc1ccc(-n2sc(=O)n(Cc3ccc(F)cc3)c2=O)cc1 [CCG-50014, 4-(4-fluorobenzyl)-2-p-tolyl-1,2,4-thiadiazolidine-3,5-dione]
RGS7
  IC50: > 200 µM
RGS7; FCPIA
  inhibition of RGS7/Gαo binding (in words): did not have activity
[1]
  effect on GTPase accelerating (GAP) activity of RGS4 on Gαo: concentration-dependently inhibits the GAP activity; also recorded: inhibited the GTPase accelerating activity
RGS8cys− (C160S/C107S)
  IC50: > 100 µM
RGS4 wild Type; FCPIA IC50 values
  selectivity for RGS4 over RGS8 and RGS16: > 100 fold
RGS4 wild Type; FCPIA at pH 6.5 (control for papain assay)
  inhibitory activity against the RGS4-Gαo protein-protein interaction at pH 6.5: retains full inhibitory activity
RGS4 wild Type; FCPIA, RGS4 wild type
  Hill Slope: −1.53
RGS4 wild Type; RGS4 beads, 100 μM for 15 minutes, wash with 1 mM DTT
  reversibility of inhibition after washing with DTT: partially reversed
RGS4 wild Type; RGS4 beads, 100 μM for 15 minutes, wash without DTT
  reversibility of inhibition after washing: irreversible inhibitor
RGS19
  inhibition of RGS19/Gαo binding (in words): fully inhibits
RGS19; RGS19
  Hill Slope: −0.61
RGS8 [2]; FCPIA
  inhibition of RGS8/Gαo binding (in words): fully inhibits
RGS8 [2]; FCPIA, RGS8
  Hill Slope: −0.99
RGS8 [2]; FCPIA, wildtype RGS8, Fig. 5
  Hill Coefficient: −0.79
RGS8 [2]; IC50 (μM), FCPIA, wildtype RGS8, Fig. 5, three experiments
  IC50: 6.1 µM
RGS8 [2]; RGS8 beads, 100 μM for 15 minutes, wash with 1 mM DTT
  reversibility of inhibition after washing with DTT: partially reversed
RGS8 [2]; RGS8 beads, 100 μM for 15 minutes, wash without DTT
  reversibility of inhibition after washing: irreversible inhibitor
RGS8 [2]; read-out: total amount of inhibition (without a wash step), WT RGS8, 20 μM
  inhibition at 20 µM: 64 ± 2%
Gαo [3]
  effect on intrinsic rate of GTP hydrolysis by Gαo: did not alter
160C RGS8 (C107S)
  IC50: 0.71 µM
160C RGS8 (C107S); 160C RGS8, 20 μM
  reversibility of inhibition after washing: completely irreversible
160C RGS8 (C107S); FCPIA, 160C RGS8, Fig. 5
  Hill Coefficient: −0.36
160C RGS8 (C107S); [11]
  inhibition at 20 µM: ~50%
160C RGS8 (C107S); [12]
  inhibition at 20 µM: 56 ± 1%
WT RGS8 [4]
  residual inhibition after gel filtration: > 90%
WT RGS8 [5]
  adduct formation by LC-MS: covalent adduct
[6]
  effect on GTPase accelerating (GAP) activity of RGS8 on Gαo: concentration-dependently inhibits the GAP activity; also recorded: inhibited the GTPase accelerating activity
Gαo [7]
  effect on thermal stability of Gαo: no effect
RGS8Cys−
  adduct formation by LC-MS: No adducts are observed
107C RGS8
  competition for Gαo binding, treated versus vehicle-treated protein: no discernable difference
RGS8 [8]
  effect on thermal stability of RGS8: thermally destabilizes
RGS8 [8]; listed as CCGA-50014
  effect on thermal stability of RGS8: concentration-dependently destabilized
160C RGS8
  state of the protein after compound treatment: formed aggregates; also recorded: completely (and visually) aggregates
107C RGS8 (C160S)
  IC50: 46.5 µM
107C RGS8 (C160S); 107C RGS8, 20 μM
  reversibility of inhibition after washing: partially reversed
107C RGS8 (C160S); FCPIA, 107C RGS8, Fig. 5
  Hill Coefficient: −0.54
107C RGS8 (C160S); [11]
  inhibition at 20 µM: ~20%
107C RGS8 (C160S); [12]
  inhibition at 20 µM: 45 ± 2%
RGS16
  inhibition of RGS16/Gαo binding (in words): fully inhibits
RGS16; RGS16
  Hill Slope: −1.33
RGS4
  effect on thermal stability of RGS4: concentration-dependently destabilized
papain; [13]
  effect on papain activity: no effect
[9]
  effect on Gαo-dependent membrane localization of GFP-RGS4: reversed the membrane localization; also recorded: significant decrease

## CCN1C(=O)C=CC1=O [NEM, N-ethyl maleimide, reference compound]
RGS8 [2]; FCPIA
  inhibition of RGS8/Gαo binding (in words): no effect
papain; [14]
  effect on papain activity: no effect

## NC(=O)CI [iodoacetamide]
papain; [13]
  effect on papain activity: markedly inhibits
papain; [14]
  effect on papain activity: concentration-dependently inhibited
papain; concentration dependence or concentration not stated, listed as IA
  effect on papain activity: inhibited the proteolytic activity of papain in a concentration-dependent manner

## WT RGS8 treated with CCG-50014 (with its covalently attached CCG-50014), recovered from gel filtration (domain or fragment)
Gαo [10]
  fold less potent at competing for Gα binding than vehicle-treated RGS8: 14 fold
